Assay results as given in ChEMBL document CHEMBL1671711, “Serum and cerebrospinal fluid levels of colistin in pediatric patients” (Antimicrob Agents Chemother, 2010).

Experiments:
Assay type in all cases: ADME, organism-based
Set-up in all cases: route intravenous
Serum [1] = test: Drug level in pediatric patient serum with gram-negative bacterial infection assessed as Colistin level at 4.8 mg/kg/day, iv administered every 8 hrs for 7 days measured after 30 mins by LS/MS/MS analysis; conditions: human, in vivo, 0.5 h
Method in brief: (§1)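 Blood was drawn 30 min after the end of the 20-min IV CMS infusion, given every 8 h. Serum was separated by centrifugation, stored at −80°C, and assayed by LC-MS-MS for colistin A plus B (interday CV <4.4%, accuracy within ±1.9%). Values are means of two sampling days; course 1 was sampled once.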

Serum [2] = test: Drug level in pediatric patient serum with gram-negative bacterial infection assessed as Colistin level at 10.4 mg/kg/day, iv administered every 8 hrs for 46 days measured after 30 mins by LS/MS/MS analysis; conditions: human, in vivo, 0.5 h; method in brief: as §1
Serum [3] = test: Drug level in pediatric patient serum with gram-negative bacterial infection assessed as Colistin level at 16 mg/kg/day, iv administered every 8 hrs for 93 days measured after 30 mins by LS/MS/MS analysis; conditions: human, in vivo, 0.5 h; method in brief: as §1
Serum [4] = test: Drug level in pediatric patient serum with gram-negative bacterial infection assessed as Colistin level at 16 mg/kg/day, iv administered every 8 hrs for 51 days measured after 30 mins by LS/MS/MS analysis; conditions: human, in vivo, 0.5 h; method in brief: as §1
Serum [5] = test: Drug level in pediatric patient serum with gram-negative bacterial infection assessed as Colistin level at 18 mg/kg/day, iv administered every 8 hrs for 42 days measured after 30 mins by LS/MS/MS analysis; conditions: human, in vivo, 0.5 h; method in brief: as §1
[6] = Drug level in pediatric patient cerebrospinal fluid with gram-negative bacterial infection assessed as Colistin level at 4.8 mg/kg/day, iv administered every 8 hrs for 7 days measured after 30 mins by LS/MS/MS analysis; conditions: human, in vivo, 0.5 h
Method in brief: (§2)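 Children (1 month to 14 years) received CMS in 30 to 50 ml normal saline by 20-min IV infusion every 8 h. CSF was taken from EVD systems alongside blood, after the end of infusion, and stored at −80°C. It was diluted 1:1 with serum, protein-precipitated, and analysed by LC-MS-MS for colistin A plus B against standards in pH 7.4 phosphate-buffered artificial-CSF Ringer with serum. Values are means of two days; course 1 was sampled once.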

[7] = Drug level in pediatric patient cerebrospinal fluid with gram-negative bacterial infection assessed as Colistin level at 10.4 mg/kg/day, iv administered every 8 hrs for 46 days measured after 30 mins by LS/MS/MS analysis; conditions: human, in vivo, 0.5 h; method in brief: as §2
[8] = Drug level in pediatric patient cerebrospinal fluid with gram-negative bacterial infection assessed as Colistin level at 16 mg/kg/day, iv administered every 8 hrs for 93 days measured after 30 mins by LS/MS/MS analysis; conditions: human, in vivo, 0.5 h; method in brief: as §2
[9] = Drug level in pediatric patient cerebrospinal fluid with gram-negative bacterial infection assessed as Colistin level at 16 mg/kg/day, iv administered every 8 hrs for 51 days measured after 30 mins by LS/MS/MS analysis; conditions: human, in vivo, 0.5 h; method in brief: as §2
[10] = Drug level in pediatric patient cerebrospinal fluid with gram-negative bacterial infection assessed as Colistin level at 18 mg/kg/day, iv administered every 8 hrs for 42 days measured after 30 mins by LS/MS/MS analysis; conditions: human, in vivo, 0.5 h; method in brief: as §2
Serum [11] = test: Drug level in pediatric patient serum with gram-negative bacterial infection before initiation of 4.8 mg/kg/day, iv administered every 8 hrs for 7 days by LS/MS/MS analysis; conditions: human, in vivo
Method in brief: (§3)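 Trough sampling: blood was drawn immediately before the 20-min IV CMS infusion (every 8 h), and CSF was taken from EVD systems within 1 h before infusion. Samples were stored at −80°C and analysed by LC-MS-MS for colistin, and for CMS via acid hydrolysis with subtraction. CSF was diluted 1:1 with serum. Values are means of two days.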

Serum [12] = test: Drug level in pediatric patient serum with gram-negative bacterial infection before initiation of 10.4 mg/kg/day, iv administered every 8 hrs for 46 days by LS/MS/MS analysis; conditions: human, in vivo; method in brief: as §3
Serum [13] = test: Drug level in pediatric patient serum with gram-negative bacterial infection before initiation of 16 mg/kg/day, iv administered every 8 hrs for 93 days by LS/MS/MS analysis; conditions: human, in vivo; method in brief: as §3
Serum [14] = test: Drug level in pediatric patient serum with gram-negative bacterial infection before initiation of 16 mg/kg/day, iv administered every 8 hrs for 51 days by LS/MS/MS analysis; conditions: human, in vivo; method in brief: as §3
Serum [15] = test: Drug level in pediatric patient serum with gram-negative bacterial infection before initiation of 18 mg/kg/day, iv administered every 8 hrs for 42 days by LS/MS/MS analysis; conditions: human, in vivo; method in brief: as §3
Serum [16] = test: Drug level in pediatric patient serum with gram-negative bacterial infection at 4.8 mg/kg/day, iv administered every 8 hrs for 7 days measured after 30 mins by LS/MS/MS analysis; conditions: human, in vivo, 0.5 h
Method in brief: (§4)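 Serum was taken 30 min after the end of the 20-min IV CMS infusion (every 8 h) and stored at −80°C. It underwent acid hydrolysis with 1 M H2SO4 for 15–20 min, neutralisation with 1 M NaOH, and precipitation with acetonitrile containing 0.1% TFA. LC-MS-MS colistin before hydrolysis was subtracted from colistin after hydrolysis to give CMS. Values are means of two days.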

Serum [17] = test: Drug level in pediatric patient serum with gram-negative bacterial infection at 10.4 mg/kg/day, iv administered every 8 hrs for 46 days measured after 30 mins by LS/MS/MS analysis; conditions: human, in vivo, 0.5 h; method in brief: as §4
Serum [18] = test: Drug level in pediatric patient serum with gram-negative bacterial infection at 16 mg/kg/day, iv administered every 8 hrs for 93 days measured after 30 mins by LS/MS/MS analysis; conditions: human, in vivo, 0.5 h; method in brief: as §4
Serum [19] = test: Drug level in pediatric patient serum with gram-negative bacterial infection at 16 mg/kg/day, iv administered every 8 hrs for 51 days measured after 30 mins by LS/MS/MS analysis; conditions: human, in vivo, 0.5 h; method in brief: as §4
Serum [20] = test: Drug level in pediatric patient serum with gram-negative bacterial infection at 18 mg/kg/day, iv administered every 8 hrs for 42 days measured after 30 mins by LS/MS/MS analysis; conditions: human, in vivo, 0.5 h; method in brief: as §4
[21] = Drug level in pediatric patient cerebrospinal fluid with gram-negative bacterial infection before initiation of 4.8 mg/kg/day, iv administered every 8 hrs for 7 days by LS/MS/MS analysis; conditions: human, in vivo; method in brief: as §3
[22] = Drug level in pediatric patient cerebrospinal fluid with gram-negative bacterial infection before initiation of 10.4 mg/kg/day, iv administered every 8 hrs for 46 days by LS/MS/MS analysis; conditions: human, in vivo; method in brief: as §3

COLISTIN showed a Drug uptake (Serum [1]) of 0.29 µg/mL, a Drug uptake (Serum [2]) of 1.46 µg/mL and a Drug uptake (Serum [3]) of 1.33 µg/mL. It also gave a Drug uptake (Serum [4]) of 1.6 µg/mL, a Drug uptake (Serum [5]) of 2.2 µg/mL and a Drug uptake [6] of 0.06 µg/mL. It also gave a Drug uptake [7] of 0.05 µg/mL, a Drug uptake [8] of 0.46 µg/mL and a Drug uptake [9] of 0.11 µg/mL. For the same sequence, the Drug uptake [10] was 0.07 µg/mL, the Drug uptake (Serum [11]) was 0.28 µg/mL and the Drug uptake (Serum [12]) was 0.84 µg/mL. For the same sequence, the Drug uptake (Serum [13]) was 0.75 µg/mL, the Drug uptake (Serum [14]) was 0.93 µg/mL and the Drug uptake (Serum [15]) was 6.11 µg/mL. It also gave a Drug uptake (Serum [16]) of 2.86 µg/mL, a Drug uptake (Serum [17]) of 7.9 µg/mL and a Drug uptake (Serum [18]) of 8.41 µg/mL. It also gave a Drug uptake (Serum [19]) of 9.89 µg/mL, a Drug uptake (Serum [20]) of 7.98 µg/mL and a Drug uptake [21] of 0.06 µg/mL. It also gave a Drug uptake [22] of 0.03 µg/mL.
